We go through eleven compounds from article PMC3578425 (Pharmacological research : the official journal of the …, 2010).

Assay [1] has as its target P2Y1 receptors on human platelets (Homo sapiens, UniProt P47900). Nature of the assay: [125I]MRS2500 binding assay with intact washed human platelets. The conditions noted are these: for effect on [125I]MRS2500 binding: competing drug up to 100 μM.
Another assay deals with human P2Y1 receptor (Homo sapiens, UniProt P47900). The format is binding. To be noted: for Ki: read-out: Ki, inhibition of [125I]MRS2500 binding, competition curves.
Assay [2] deals with P2Y1 receptors on mouse platelets (Mus musculus, UniProt P49650). Nature of the assay: [125I]MRS2500 binding assay with intact washed mouse platelets. The gist of the method:
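Mouse washed platelets were prepared by differential centrifugation in Tyrode's buffer, pH 7.3, with 0.35% human serum albumin and apyrase (0.02 U/ml), held at 150,000 platelets/μl at 37°C. Platelet suspension (400 μl in 0.5 ml) was incubated 5 min with [125I]MRS2500 at 20°C or 37°C, with or without competitors. Samples were filtered on GF/C, washed five times with ice-cold buffer, and gamma-counted. Nonspecific binding was defined with 10 μM MRS2179.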

For another assay, the target named is P2Y1 receptor. To be noted: read-out: Kd for the P2Y1 receptor; cited from earlier work.
Assay [3] deals with membranes from wild-type insect cells (empty vector-infected Sf9). Put plainly: [125I]MRS2500 binding to membranes from empty vector-infected. To be noted: wide range of membrane concentrations; nonspecific defined with 30 μM 2MeSADP.
Assay [4] has as its system platelets isolated from P2Y1(−/−) mice. Put plainly: [125I]MRS2500 binding to platelets isolated from P2Y1. Also noted: species or system mouse.
[5] abbreviates: wild-type mouse platelets, 10 μM competitor.
Where [6] appears, read: read-out: Ki, inhibition of [125I]MRS2500 binding, human platelets, competition.
[7] abbreviates: approximately 0.3 nM [125I]MRS2500, 300 ng membranes, data not shown.
Where [8] appears, read: human platelets, 37°C, data not shown.
[9] abbreviates: P2Y1 receptor-expressing Sf9 membranes.

Where “and” joins values, the source holds several entries; their conditions need not be identical. Equal entries are not always repeated. Entries after “also recorded” stand apart in the source; their conditions may differ. Where two headings read alike, the source gives them in different places.

P2Y1 receptors on human platelets, sequence (P47900 whole entry): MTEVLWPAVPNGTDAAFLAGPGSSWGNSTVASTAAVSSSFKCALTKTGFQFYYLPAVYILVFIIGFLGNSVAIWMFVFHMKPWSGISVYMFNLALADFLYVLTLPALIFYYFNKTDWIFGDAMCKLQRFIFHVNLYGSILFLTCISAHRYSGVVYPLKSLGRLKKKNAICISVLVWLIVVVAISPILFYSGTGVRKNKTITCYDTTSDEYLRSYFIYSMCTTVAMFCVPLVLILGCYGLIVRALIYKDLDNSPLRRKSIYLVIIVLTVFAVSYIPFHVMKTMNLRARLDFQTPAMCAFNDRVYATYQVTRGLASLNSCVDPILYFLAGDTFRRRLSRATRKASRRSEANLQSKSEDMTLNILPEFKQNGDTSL
human P2Y1 receptor, sequence (P47900 whole entry): as above
P2Y1 receptors on mouse platelets, sequence (P49650 whole entry): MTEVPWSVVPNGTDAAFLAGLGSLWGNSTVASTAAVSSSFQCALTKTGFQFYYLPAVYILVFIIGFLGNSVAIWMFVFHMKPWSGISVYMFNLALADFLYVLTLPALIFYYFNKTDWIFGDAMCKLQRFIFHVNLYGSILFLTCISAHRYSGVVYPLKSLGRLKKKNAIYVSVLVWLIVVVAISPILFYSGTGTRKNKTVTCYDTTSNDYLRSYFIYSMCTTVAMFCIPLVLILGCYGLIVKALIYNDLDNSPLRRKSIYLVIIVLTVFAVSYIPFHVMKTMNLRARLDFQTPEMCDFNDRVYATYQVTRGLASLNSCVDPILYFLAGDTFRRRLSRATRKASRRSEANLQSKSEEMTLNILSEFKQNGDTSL

Take `Nc1ncnc2c1ncn2[C@@H]1O[C@H](COP(=O)(O)CP(=O)(O)OP(=O)(O)O)[C@@H](O)[C@H]1O` [!!MeATP, reference compound]: the “effect on [125I]MRS2500 binding” value in assay [1] (human platelets) is “Little effect”.

Regarding `O=c1ccn([C@@H]2O[C@H](COP(=O)(O)OP(=O)(O)OP(=O)(O)O)[C@@H](O)[C@H]2O)c(=O)[nH]1` [UTP, reference compound], the “effect on [125I]MRS2500 binding” value at human P2Y1 receptor (concentrations up to 30 μM) is on record as “no effect”.

Turning to `CSCCNc1nc(SCCC(F)(F)F)nc2c1ncn2[C@@H]1O[C@H](COP(=O)(O)OP(=O)(O)C(Cl)(Cl)P(=O)(O)O)[C@@H](O)[C@H]1O` [ARC-69931MX, [dichloro-[[[(2R,3S,4R,5R)-3,4-dihydroxy-5-[6-(2-methylsulfanylethylamino)-2-(3,3,3-trifluoropropylsulfanyl)purin-9-yl]oxolan-2-yl]methoxy-hydroxyphosphoryl]oxy-hydroxyphosphoryl]methyl]phosphonic acid, reference compound], the figures for the “effect on [125I]MRS2500 binding” value in assay [1] (human platelets) and in assay [2] (setting [5]) were “Little effect” and “no effect”, respectively.

As to `CNc1nc(I)nc2c1ncn2[C@H]1C[C@H](OP(=O)(O)O)[C@]2(COP(=O)(O)O)C[C@H]12` [MRS2500, 2-iodo-N^6-methyl-(N)-methanocarba-2′-deoxyadenosine 3′,5′-bisphosphate], the Ki in assay [1] (setting [6]) turned out to be 1.2 ± 0.15 nM.

Regarding `CNc1ncnc2c1ncn2[C@H]1C[C@H](OP(=O)(O)O)[C@@H](COP(=O)(O)O)O1` [MRS2179], the Ki in assay [1] amounted to 72.5 ± 17 nM. For the same compound, the “effect on [125I]MRS2500 binding” value in assay [2] (setting [5]) is given as “inhibited”. The Kd on P2Y1 receptor is around 100 nM.

Regarding `CNc1nc(I)nc2c1ncn2[C@H]1C[C@H](OP(=O)(O)O)[C@]2(COP(=O)(O)O)C[C@H]12` [[^125I]MRS2500, 2-iodo-N^6-methyl-(N)-methanocarba-2′-deoxyadenosine-3′,5′-bisphosphate], on human P2Y1 receptor (setting [7]), the “time steady-state binding was maintained” value is listed as “at least 40 min”. The “time to steady state binding” value on human P2Y1 receptor (setting [7]) is recorded as at most 20 min; in assay [1] (intact washed platelets (human or mouse), 20°C or 37°C), at most 5 min. Further, the Kd on human P2Y1 receptor (read-out: Kd, saturation binding of [125I]MRS2500, P2Y1 receptor-expressing Sf9 membranes, 4°C, one-site binding) came out at 1.1 ± 0.3 nM; in assay [1] (read-out: Kd, saturation binding of [125I]MRS2500, human platelets, 37°C), 0.61 nM; in assay [2] (read-out: Kd, saturation binding of [125I]MRS2500, mouse platelets, 20°C, data not shown), 0.5 nM. The “Bmax for P2Y1 receptor expression in Sf9 cells” value on human P2Y1 receptor (saturation binding of [125I]MRS2500) worked out at 13.3 ± 2.2 pmol/mg membrane protein. In assay [1] (human platelets, 20°C, data not shown), the “Bmax (binding sites)” value was 147 sites/platelet. Further, the Bmax was 151 sites/platelet and 151 ± 1 sites/platelet in assay [1] (human platelets, 37°C); 253 sites/platelet in assay [2] (mouse platelets, 20°C, data not shown); 229 sites/platelet and 229 ± 23 sites/platelet in assay [2] (wild-type mouse platelets, 37°C). Besides, the “time binding was stable” value in assay [1] (setting [8]) was “at least 15 min”. Also, the “time to apparent steady state binding” value in assay [1] (setting [8]) fell in the range of 60 to 90 s. In assay [3], the “specific binding of radioligand” value is recorded as “did not specifically bind; also recorded: no specific binding”. Also, the “specific binding of [125I]MRS2500” value in assay [4] is “not observed”.

Consider `Nc1ncnc2c1ncn2[C@@H]1O[C@H](COP(=O)(O)OP(=O)(O)O)[C@@H](O)[C@H]1O` [ADP, reference compound], for which the Ki stood at 625 ± 37 nM at human P2Y1 receptor (setting [9]) and 15400 ± 9000 nM in assay [1] (setting [6]). The “effect on [125I]MRS2500 binding” value in assay [2] (wild-type mouse platelets, 100 μM competitor) is “inhibited”.

As to `CSc1nc(N)c2ncn([C@@H]3O[C@H](COP(=O)(O)OP(=O)(O)O)[C@@H](O)[C@H]3O)c2n1` [2MeSADP, 2-methylthio-adenosine 5′-diphosphate, reference compound], the “effect on [125I]MRS2500 binding” value in assay [2] (setting [5]) is “inhibited”. For the same compound, in assay [4] (high concentration of competitor), the “effect on residual [125I]MRS2500 binding” value is “not inhibited”.

As for `Nc1ncnc2c1ncn2[C@@H]1O[C@H](COP(=O)(O)OP(O)(O)=S)[C@@H](O)[C@H]1O` [ADP!S, reference compound], the Ki on human P2Y1 receptor (setting [9]) turned out to be 1750 ± 750 nM.

As for `CSc1nc(N)c2ncn([C@H]3[C@H](O)[C@H](O)[C@@]4(COP(=O)(O)OP(=O)(O)O)C[C@H]34)c2n1` [MRS2365, (1′S,2′R,3′S,4′R,5′S)-4-[(6-amino-2-methylthio-9H-purin-9-yl)-1-diphosphoryloxymethyl]bicyclo[3.1.0]hexane-2,3-diol], in assay [2] (setting [5]), the “effect on [125I]MRS2500 binding” value was “inhibited”.

`CNc1nc(Cl)nc2c1ncn2[C@H]1C[C@H](OP(=O)(O)O)[C@]2(COP(=O)(O)O)C[C@H]12` [MRS2279, 2-chloro-N^6-methyl-(N)-methanocarba-2′-deoxyadenosine-3′,5′-bisphosphate]: the Kd on P2Y1 receptor was around 10 nM.
